# Screening data as filed in PubChem.
# Sampled rows, rich in hits. Any-hit rate of the full collection: about 5.1%.
# STAT3 activator: IL-6 driven STAT3 reporter potentiators, primary screen, U3A cells, luciferase, luminescence, MLSCN library; actives 0.91% (n = 190,000); AID 871, 2007; IL-6 STAT3-luciferase reporter; 100% = signal with IL-6 EC80 alone; activation (% of control), % at 5.6 µM;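 active = activation above the screen-wide mean of compound activation plus 3 SD, cut at about 130% in these data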;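 also: 0% = background luminescence of wells with medium and substrate only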
#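 Detection: reporter luminescence signal / Assay system: STAT1-lacking human U3A cells, STAT3 luciferase reporter / Incubation: compound pre-incubation 1 h before IL-6, then 6 h stimulation at 37 °C / Control set: IL-6-only high control / Read-out: % activation relative to IL-6 control / Probe or stimulus: Interleukin-6, 33 ng/mL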
# APP 5'UTR act: activators of APP 5'UTR luciferase reporter, primary screen, SH-SY5Y cells | AID 1276, 2008 | SH-SY5Y APP 5'UTR luciferase reporter, luminescence; zero percent = DMSO vehicle wells | activation, % at 2 µM | actives 1% (n = 190,000);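 active = activation above a set limit, based on mean plus 3 SD of controls, cut at about 140% in these data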
# STAT1 activator: STAT1 signaling activators, primary screen, cell-based, HTS, luciferase reporter | NIH 3T3 STAT1-luciferase reporter, IFN-gamma, luminescence; 100% = IFN-gamma alone, no compound | activation (% of control), % at 5.5 µM | actives 2.6% (n = 200,000);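 active = activation above the screen-wide mean activation plus 3 SD, cut at about 130% in these data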;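 also: raw ratio to IFN-gamma control signal so 100% means no change and 0% no light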
# NF-kB expr up: activators of NF-kB expression in neurons, primary screen, cell-based, HTS | actives 1.6% (n = 190,000) | human neuronal cells, NF-kB reporter expression; hits give high values | fold change at 12.5 µM | AID 1239, 2008; in the data active = fold change above about 3.3
# STAT3 blocker: IL-6 driven STAT3 reporter inhibitors, primary screen, U3A cells, luciferase, luminescence, MLSCN library; IL-6 STAT3-luciferase reporter; host cell line lacks STAT1; actives 0.89% (n = 190,000); inhibition, % at 5.5 µM;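 active = inhibition above the mean inhibition across all screened compounds plus 3 SD, cut at about 44% in these data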;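 also: 0% = DMSO only wells and 100% = 100 µM nifuroxazide control wells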
# STAT1 inh: STAT1 signaling inhibitors, primary screen, cell-based, HTS, luciferase reporter; inhibition, % at 5.5 µM; NIH 3T3 STAT1-luciferase reporter, IFN-gamma, luminescence; actives 0.35% (n = 200,000);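 active = inhibition above a set limit, the mean inhibition across all tested compounds plus 3 SD, cut at about 34% in these data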;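 also: 0% = IFN-gamma with DMSO and 100% = IFN-gamma with 300 µM nifuroxazide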
# Numbers without * were called inactive; / = not tested or not shown; ! = not active in a repeat.
SMILES,STAT3 activator,APP 5'UTR act,STAT1 activator,NF-kB expr up,STAT3 blocker,STAT1 inh
Clc1ccc(-c2csc(N3CCC(c4ccccc4)C3)n2)cc1 (stereo not given),101,10,132*,2.4,0,-35
COc1ccccc1CN1C[C@@H]2C[C@@H](c3ccc(C)c(C)c3)N3CCC[C@@]23C1=O,104,15,104,0.9,-2,-6
Clc1ccc(-c2nc3ccccn3c2CN2CCCCC2)cc1,66,20,93,0.75,46*,6
COc1ccc(OC)c(/C=C/C(=O)N(C)CC(=O)Nc2cc(C)ccc2C)c1,94,-66,108,0.93,12,-8
C(=C\c1ccccc1)/C=N/N1CCN(c2ccccn2)CC1,98,17,132*,2.1,11,-35
COc1ccc(-c2cc3nc4n(c(=O)c3s2)CCC4)cc1,20,160*,40,1.1,92*,65*
COc1ccc(-c2nnc(SCC(=O)c3ccc[nH]3)o2)cc1,79,94,106,4.7*,26,-6
CCN=c1scc(-c2ccc(F)cc2)n1/N=C/c1ccccn1,85,107,138*,5*,24,-41
C#CCSc1nc(-c2cccs2)ccc1C#N,112,-9,102,1,-12,-2
Cc1cccc2c1OCC/C2=N\NC(=O)COc1ccccc1Cl,89,6,130*,2,16,-33
O=C(c1ccccc1)c1cccc(NC(=O)c2ccco2)c1,101,39,129*,1.9,2,-32
O=C(CSc1nnc(-c2cccs2)o1)c1cccs1,102,100,141*,2.8,0,-45
FC(F)Oc1ccccc1/C=N/n1cnc2ccccc21,117,39,134*,1.8,-11,-37
NS(=O)(=O)c1ccc(CCNC(=O)NC2(C(F)(F)F)Oc3ccccc3O2)cc1,103,-25,117,3.9*,0,-18
COc1ccc(C(=O)NCCSCc2ccccc2C)cc1,95,-9,97,1.1,12,3
CCOc1ccc(-c2ccc(SCc3ccccn3)nn2)cc1,85,49,129*,1.1,26,-33
CCOC(=O)/C=C/c1cnn(-c2ccccc2)c1,96,51,138*,2.2,3,-40
Nc1ccc(O)cc1C(=O)OCC(=O)c1ccc(C2CCCCC2)cc1,69,-49,107,6.8*,39,-8
c1ccn2c(c1)nc1c2nc2ccccn21,96,22,126,2,11,-27
CCCOc1ccc(C(=O)Nc2ccc(C)cc2[N+](=O)[O-])cc1,93,0,110,1,18,-11
CCOC(=O)C1CCN(c2ncnc3c2cnn3-c2ccc(OC)cc2)CC1,93,19,112,1.1,15,-13
Cc1ccccc1C(=O)Nc1ccc(Br)cn1,96,111,134*,3.8*,15,-37
c1cc2c(cc1C1=NNC(=NC3CC3)SC1)OCCO2,10,-51,12,0.26,108*,94*
CC1=C(C(=O)NCCCOC(C)C)C2(CCC(C)CC2)OC1=O (stereo not given),105,-15,99,1.6,-6,2
CC(=O)Nc1ccc(C2Nc3ccccc3C(=O)N2C2CCCCC2)cc1 (stereo not given),104,6,104,3.4*,0,-5
SMILES,STAT3 activator,APP 5'UTR act,STAT1 activator,NF-kB expr up,STAT3 blocker,STAT1 inh
Clc1ccc2nc(CSc3nncn3-c3ccccc3)cn2c1,98,-15,93,1,6,7
COc1ccc(S(=O)(=O)N(C)C)cc1NC(=O)Cc1c[nH]c2ccccc12,133*,29,88,1.1,-40,14
O=C(CSc1ccc(Cl)cc1)Nc1cccc(-c2nnc(-c3ccco3)o2)c1,91,15,115,2.5,8,-17
CC(C)N(C(=O)COC(=O)c1cncc(Br)c1)C(C)C,100,-4,104,1.1,2,-5
O=C(Nc1ccc(Cl)cc1)C(c1ccccc1)N(CCO)CCO (stereo not given),105,10,107,4.3*,-3,-8
O=C(NCCOc1ccc(Cl)cc1)c1ccc2ccccc2n1,93,17,104,1.2,12,-5
N#C/C(=N\Nc1ccccc1F)c1nc(-c2ccccc2)cs1,94,29,95,1.2,9,4
c1cc(-c2noc(CC3CCCCC3)n2)ccn1,102,5,110,1.3,2,-11
COc1cccc2cc(-c3ccccc3)c(=O)oc12,84,152*,142*,4.7*,23,-48
O=C(CCCCCNC(=S)Nc1ccccc1)C[N+](=O)[O-],101,-1,92,1.1,2,8
O=C(Nc1ccc2c(c1)OCO2)C1CCCN1C(=O)OCc1ccccc1 (stereo not given),106,-15,106,1.3,0,-5
COc1ccc(NC(=S)N(CCN(C)C)C(C)c2ccco2)cc1Cl (stereo not given),93,10,103,1.2,6,-4
O=C(Nc1ccc(F)cc1F)c1cc2nc3c(c(C(F)(F)F)n2n1)CCCC3,100,173*,105,0.45,0,-5
Cc1cc(N)n(-c2cc(C)c3ccccc3n2)n1,102,137*,112,4.5*,3,-13
COCCn1c(C)cc(/C=C2/NC(=O)N(c3cccc(Cl)c3)C2=O)c1C,98,57,138*,0.97,10,-43
Cc1ccc2c(c1)cc(CN(Cc1cccnc1)C(=O)NCc1ccccc1)c1nnnn12,102,-5,99,0.84,2,1
COc1ccc(NC(=S)NCCCCCC(=O)C[N+](=O)[O-])cc1,111,-2,95,1.1,-14,6
O=C(Nc1ccncc1)C1COc2ccccc2O1 (stereo not given),90,-6,96,1,16,4
COCCn1c(=NC(=O)c2ccc(S(=O)(=O)N3CCc4ccccc4C3)cc2)sc2cc(S(N)(=O)=O)ccc21,135*,9,102,1.1,-29,-3
O=c1cnnc(Nc2ccc(F)cc2)[nH]1,99,4,103,1.3,12,-5
Cc1ccc2[nH]c(-c3ccccc3)cc(=O)c2c1,88,-91,126,6*,15,-29
COc1cc(OC)cc(C(=O)Nc2ccc([N+](=O)[O-])cn2)c1,93,10,102,1.4,11,-2
Cn1ncc(N=Cc2ccccc2)c1C(=O)Nc1cccc(Cl)c1,93,4,102,1.3,12,-2
